In ChEMBL document CHEMBL1151456, “Anaerobic NADH-fumarate reductase system is predominant in the respiratory chain of Echinococcus multilocularis, providing a novel target for the chemotherapy of alveolar echinococcosis” (Antimicrob Agents Chemother, 2008):
Calls of active or inactive are those of the source. The calls are words filed in the database; no cut-off is given here.

Legend:
[1] = Inhibition of NADH fumarate reductase in Echinococcus multilocularis protoscolece
In short: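 Enriched mitochondrial fraction from Nemuro-strain protoscoleces, 80 μg protein/ml, in 30 mM potassium phosphate pH 7.4 with 1 mM MgCl2 at 25°C. Made anaerobic over 3 min with glucose oxidase, catalase and 10 mM β-D-glucose. NADH (100 μM) oxidation followed at 340 nm after starting with 5 mM fumarate. IC50 determined.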

[2] = test system: Echinococcus multilocularis; experiment: Antiparasitic activity against Echinococcus multilocularis protoscolex at 5 uM after 5 days by trypan blue staining; assay type: functional, organism-based
In short: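 Protoscoleces of the Nemuro strain, freed of host material, kept in long-term maintenance medium in six-well plates at about 500 protoscoleces/ml, with half the medium replaced twice weekly. Compound added to the medium at 5 or 50 μM; the vehicle control was 0.5% (vol/vol) DMSO. Run in triplicate. Viability was scored microscopically on >170 protoscoleces per well by motility and trypan blue exclusion.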

[3] = test system: Echinococcus multilocularis; experiment: Antiparasitic activity against Echinococcus multilocularis protoscolex assessed dead parasite at 50 uM after 5 days by trypan blue staining; assay type: functional, organism-based
[4] = Inhibition of bovine heart mitochondrial NADH oxidase
[5] = test system: Echinococcus multilocularis; experiment: Antiparasitic activity against Echinococcus multilocularis protoscolex assessed as reduction of parasite viability at 50 uM by trypan blue staining; assay type: functional, organism-based

SMILES: C=CC(=O)Nc1ccc2ncnc(NCCc3ccc(C(C)(C)C)cc3)c2c1
- IC50 [1]: 16 nM

SMILES: CC(C)(C)c1ccc(CCNc2ncnc3ccc(N)cc23)cc1
- IC50 [1]: 2.1 nM

SMILES: CC(=O)Oc1ccccc1C(=O)Nc1ncc([N+](=O)[O-])s1
- Activity [2]: inactive

SMILES: C=C(C)[C@H]1Cc2c(ccc3c2O[C@@H]2COc4cc(OC)c(OC)cc4[C@@H]2C3=O)O1
- Activity [2]: Active

SMILES: CC(C)(C)c1ccc(CCNc2ncnc3cc(N)ccc23)cc1
- IC50 [1]: 62 nM

SMILES: COc1cccc2c(NCCc3ccc(C(C)(C)C)cc3)ncnc12
- IC50 [1]: 48 nM

SMILES: CC(C)Oc1cccc2c(NCCc3ccc(C(C)(C)C)cc3)ncnc12
- IC50 [1]: 910 nM

SMILES: CCOc1cccc2c(NCCc3ccc(C(C)(C)C)cc3)ncnc12
- IC50 [1]: 4100 nM

SMILES: c1ccc2ncncc2c1 [QUINAZOLINE]
- IC50 [1]: 2.3 nM

SMILES: CC(C)(C)c1ccc(CCNc2ncnc3c(O)cccc23)cc1
- Activity [3]: Active
- IC50 [1]: 71 nM
- IC50 [4]: 230 nM
- Activity [2]: inactive
- Activity [5]: Active
